SMILES strings stand for the structures. Calls of active or inactive are those of the source. The calls are words filed in the database; no cut-off is given here.

The target in assay [1] is T1, L-lactate dehydrogenase A chain (Homo sapiens, UniProt P00338). Put plainly: Inhibition of human LDHA at 2 uM using pyruvate as substrate by monitoring the disappearance of NADH relative to control.
Assay [2] concerns MG-63. The experiment in a line: Growth inhibition of human MG63 cells at 10 uM after 72 hrs by MTT assay relative to control. Type of assay: functional. The conditions noted are these: for inhibition of growth at 10 µM: MG-63, 72 h, read-out: GI. A digest of the protocol:
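MG-63 cells (2500/well) were plated overnight. 10 μL of 100 μM working solution in PBS, diluted from 40 mM stock, was added for 72 h. MTT was added for 4 h, the solvent replaced with DMSO, and OD570 read as percent growth inhibition.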
In general terms: Tetrazolium dyes change colour on reduction, which living cells bring about.

Assay [3] concerns the target T1, L-lactate dehydrogenase A chain. The experiment in a line: Inhibition of human LDHA using pyruvate as substrate by monitoring the disappearance of NADH relative to control.
For assay [4], the target named is L-lactate dehydrogenase A chain (Bos taurus, UniProt P19858). Put plainly: Inhibition of bovine heart LDHA.
Assay [5] has as its system MG-63. The experiment in a line: Induction of apoptosis in human MG63 cells assessed as early apoptotic cells at 10 uM after 24 hrs by annexin V-FITC/propidium iodide staining-based flow cytometric analysis (reference value: 0.8%). It is filed as functional.
Assay [6] has as its system MG-63. Put plainly: Induction of apoptosis in human MG63 cells assessed as late apoptotic cells at 2 uM after 24 hrs by annexin V-FITC/propidium iodide staining-based flow cytometric analysis (reference value: 3.2%). It is filed as functional. A general note: A flow cytometer gives signals particle by particle.
The subject of assay [7] is MG-63. Put plainly: Induction of apoptosis in human MG63 cells assessed as late apoptotic cells at 10 uM after 24 hrs by annexin V-FITC/propidium iodide staining-based flow cytometric analysis (reference value: 3.2%). Type of assay: functional.
Assay [8] has as its system MG-63. Put plainly: Induction of apoptosis in human MG63 cells assessed as viable cells at 2 uM after 24 hrs by annexin V-FITC/propidium iodide staining-based flow cytometric analysis (reference value: 95.2%). It is filed as functional. The following applies: MG-63, 24 h, read-out: Activity.
The target of assay [9] is T1, L-lactate dehydrogenase A chain. Put plainly: Inhibition of LDHA in human MG63 cells assessed as increase in oxygen consumption rate at 2 to 10 uM after 6 hrs by XF24 extracellular flux analyzer based assay. It is filed as cell-based. An outline of the steps: (§1)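 MG-63 cells (30 000/well) were pretreated for 6 h with a range of concentrations. OCR and ECAR were then measured on the XF24 extracellular flux analyzer.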

Assay [10] concerns MG-63. Put plainly: Induction of apoptosis in human MG63 cells assessed as necrotic cells at 5 uM after 24 hrs by annexin V-FITC/propidium iodide staining-based flow cytometric analysis (reference value: 0.8%). Type of assay: functional.
The subject of assay [11] is MG-63. The experiment in a line: Induction of apoptosis in human MG63 cells assessed as necrotic cells at 10 uM after 24 hrs by annexin V-FITC/propidium iodide staining-based flow cytometric analysis (reference value: 0.8%). It is filed as functional.
Assay [12] addresses T1, L-lactate dehydrogenase A chain. The experiment in a line: Inhibition of LDHA in human MG63 cells assessed as decrease in lactate levels after 4 hrs. Type of assay: cell-based. A digest of the protocol: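 MG-63 cells (3×10^5/well, 6-well) were plated overnight and treated for 4 h at 2, 5, 8, 10 and 12 μM, with 10 μM for the reference. Medium was centrifuged for 5 min and 1 mL assayed for lactate on a Nova Bioprofile Flex analyzer. IC50 was derived from the dose-response.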

Assay [13] deals with MG-63. Put plainly: Induction of apoptosis in human MG63 cells assessed as late apoptotic cells at 5 uM after 24 hrs by annexin V-FITC/propidium iodide staining-based flow cytometric analysis (reference value: 3.2%). It is filed as functional.
Assay [14] concerns MG-63. Put plainly: Induction of apoptosis in human MG63 cells assessed as viable cells at 10 uM after 24 hrs by annexin V-FITC/propidium iodide staining-based flow cytometric analysis (reference value: 95.2%). Type of assay: functional. The conditions noted are these: MG-63, 24 h, read-out: Activity.
The target of assay [15] is T1, L-lactate dehydrogenase A chain. The experiment in a line: Binding affinity to LDHA (unknown origin) by ITC analysis. A digest of the protocol:
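LDHA diluted to 10 μM in 50 mM Hepes pH 7.2, 100 mM NaCl, 2 mM DTT, 1% DMSO (250 μL in cell); ligand at 100 μM in the same buffer titrated in 2.5 μL injections at 25 °C. One-site model fit gives the binding parameters.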
(In general: ITC needs no label: the signal is the heat of the interaction.)

The subject of assay [16] is MG-63. Put plainly: Induction of apoptosis in human MG63 cells after 24 hrs by annexin V-FITC/propidium iodide staining-based flow cytometric analysis. Type of assay: functional, cell-based.
The test system of assay [17] is MG-63. The experiment in a line: Induction of apoptosis in human MG63 cells assessed as necrotic cells at 2 uM after 24 hrs by annexin V-FITC/propidium iodide staining-based flow cytometric analysis (reference value: 0.8%). It is filed as functional.
In assay [18] the test system is MG-63. Put plainly: Induction of apoptosis in human MG63 cells assessed as early apoptotic cells at 5 uM after 24 hrs by annexin V-FITC/propidium iodide staining-based flow cytometric analysis (reference value: 0.8%). Type of assay: functional.
Assay [19] deals with MG-63. Put plainly: Induction of apoptosis in human MG63 cells assessed as early apoptotic cells at 2 uM after 24 hrs by annexin V-FITC/propidium iodide staining-based flow cytometric analysis (reference value: 0.8%). It is filed as functional.
Assay [20] deals with MG-63. The experiment in a line: Induction of apoptosis in human MG63 cells assessed as viable cells at 5 uM after 24 hrs by annexin V-FITC/propidium iodide staining-based flow cytometric analysis (reference value: 95.2%). It is filed as functional. The conditions noted are these: MG-63, 24 h, read-out: Activity.
The subject of assay [21] is MG-63. Put plainly: Growth inhibition of human MG63 cells after 72 hrs by MTT assay. Type of assay: functional, cell-based. The following applies: MG-63, 72 h. A digest of the protocol: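 MG-63 cells (2500/well), grown in DMEM with 10% FBS at 37 °C and 5% CO2, plated overnight. They were then exposed for 72 h to eight concentrations (400 to 3.1 μM as listed), diluted in PBS from 40 mM stocks. MTT was added for 4 h and the formazan dissolved in DMSO, with OD read at 570 nm. EC50 is the mean of three independent experiments; cisplatin was the positive control.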

The target of assay [22] is T1, L-lactate dehydrogenase A chain. The experiment in a line: Inhibition of LDHA in human MG63 cells assessed as decrease in extracellular acidification rate at 2 to 10 uM after 6 hrs by XF24 extracellular flux analyzer based assay. Type of assay: cell-based. A digest of the protocol:
as §1

As usually defined, the inhibition is the share of the control response that was lost under treatment. The molecule `CCOC(=O)C[C@H](c1cc(OC)c2c(c1)OCCO2)c1oc(CO)cc(=O)c1O` came in with an inhibition in [1] of 71%. Also, the inhibition of growth at 10 µM in assay [2] worked out at 67.8%.

In the case of `Cc1cc(=O)c(O)c([C@H](CC(=O)N2CCc3c([nH]c4ccccc34)C2)c2ccnc3ccccc23)o1`, the inhibition of growth at 10 µM in [2] came to 48.7%.

Turning to `COC(=O)C[C@H](c1cccc(O)c1)c1oc(CSc2ccccc2OC)cc(=O)c1O`, in assay [2], the inhibition of growth at 10 µM was 68.9%.

For orientation: IC50 means the point on the concentration scale where inhibition reaches its midpoint. Turning to `O=C1CC(c2c(Cl)cccc2Cl)CC(O)=C1Sc1ccccc1Cl` (stereo not given), the IC50 in [3] was found to be 2370 nM. The “growth inhibition (GI)” value in assay [2] was “inactive”.

As for `COc1c(C)c2c(c(O)c1C/C=C(\C)CCC(=O)NCc1ccc(Cl)cc1)C(=O)OC2`, in assay [2], the “growth inhibition (GI)” value is “inactive”.

Usually Ki stands for the dissociation constant of the complex between target and ligand, obtained from inhibition or displacement. Read a high Ki as weaker binding. `NC(=O)C(=O)O` [OXAMATE] displayed a Ki in assay [4] of 136 µM.

Usually Kd stands for the free concentration of one partner at which half of the binding sites on the other are occupied at equilibrium, for simple one-to-one binding. Lower therefore signals a tighter complex. One may read the EC50 as the concentration needed to bring the measured effect to its halfway point. Higher therefore signals weaker potency. Take `COCc1cc(=O)c(O)c([C@@H](CC(N)=O)c2cc3ccccc3n(CC(C)C)c2=O)o1`: the Activity in assay [5] is given as 3%; in [6], 4.4%; in assay [7], 12.9%; in assay [10], 0.7%; in [11] it was 1.2%; in assay [13], 5.8%. Also, the Activity result is “Dose-dependent effect” in assay [16], 0.6% in assay [17], 4.2% in assay [18] and 1% in assay [19]. Moreover, the IC50 in assay [3] was 330 nM; in assay [12], 7.19 µM. Also, the figures for the inhibition in assay [1], in assay [9] and in assay [12] were 94%, “Dose-dependent effect” and “Dose-dependent effect”, respectively. In addition, the viability at 2 µM in assay [8] worked out at 94%. For the same molecule, the inhibition of growth at 10 µM in [2] was determined as 88.7%. In addition, the viability at 10 µM in [14] turned out to be 82.9%. In [15], this molecule had a Kd of 950 nM. Further, in assay [20], the viability at 5 µM was 89.3%. The EC50 in assay [21] is 3.35 µM. The inhibition entry in [22] was “Active”.

The values are drawn from ChEMBL document CHEMBL4257447, “Discovery of human lactate dehydrogenase A (LDHA) inhibitors as anticancer agents to inhibit the proliferation of MG-63 osteosarcoma cells” (Medchemcomm, 2017).
